ChEMBL document CHEMBL4346761, “Microwave-Assisted Organic Synthesis, structure-activity relationship, kinetics and molecular docking studies of non-cytotoxic benzamide derivatives as selective butyrylcholinesterase inhibitors” (Bioorg Med Chem, 2019)
The source made the active and inactive calls. The calls are words filed in the database; no cut-off is given here.

Tests used:
Cholinesterase [1] = target: T1, Cholinesterase (Equus caballus, UniProt P81908); test: Mixed inhibition of equine serum BChE using varying levels of […] chloride as substrate by Lineweaver-Burk plot analysis
T1 sequence (P81908 whole entry): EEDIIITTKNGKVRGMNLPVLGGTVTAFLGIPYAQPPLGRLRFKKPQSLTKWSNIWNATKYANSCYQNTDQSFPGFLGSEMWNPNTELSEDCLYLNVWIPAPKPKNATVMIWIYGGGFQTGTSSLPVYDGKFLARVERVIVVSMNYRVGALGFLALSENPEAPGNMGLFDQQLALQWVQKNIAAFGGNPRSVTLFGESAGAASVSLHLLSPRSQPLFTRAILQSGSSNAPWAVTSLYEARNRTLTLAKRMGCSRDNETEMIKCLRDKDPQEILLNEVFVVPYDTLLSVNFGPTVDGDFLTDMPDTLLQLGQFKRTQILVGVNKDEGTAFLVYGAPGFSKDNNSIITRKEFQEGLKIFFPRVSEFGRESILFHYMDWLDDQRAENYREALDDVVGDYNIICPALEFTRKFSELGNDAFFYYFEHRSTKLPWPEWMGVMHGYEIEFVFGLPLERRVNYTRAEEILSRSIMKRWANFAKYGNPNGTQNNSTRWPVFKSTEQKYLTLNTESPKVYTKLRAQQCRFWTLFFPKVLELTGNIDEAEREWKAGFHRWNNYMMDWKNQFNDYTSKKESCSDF
Summary of the method: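 Kinetics for BChE in the Ellman format with varied substrate. Inhibition mode was assigned from Lineweaver-Burk plots, secondary replots (slope vs inhibitor concentration) and Dixon plots. Apparent Km and Vmax were determined.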

Cholinesterase [2] = target: T1, Cholinesterase; test: (§1) Inhibition of equine serum BChE using […] chloride as substrate preincubated for 15 mins followed by substrate addition and measured after 15 mins under dark condition by Ellman's method
Summary of the method: (§2)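 Modified Ellman assay. Equine serum BChE (51.732 mU) was preincubated 15 min at 25 °C with test compound (dissolved in methanol) in 100 mM sodium phosphate buffer, pH 8.0. Butyrylthiocholine chloride (0.5 mM) was added for 15 min in the dark, then DTNB (0.5 mM) was added. Absorbance was read at 412 nm and mean IC50 values were derived.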

[3] = target: Acetylcholinesterase (Electrophorus electricus) (UniProt O42275); test: Inhibition of electric eel AChE using acetylthiocholine iodide as substrate preincubated for 15 mins followed by substrate addition and measured after 15 mins under dark condition by Ellman's method
Acetylcholinesterase (Electrophorus electricus), sequence (O42275 24-633 limits assumed): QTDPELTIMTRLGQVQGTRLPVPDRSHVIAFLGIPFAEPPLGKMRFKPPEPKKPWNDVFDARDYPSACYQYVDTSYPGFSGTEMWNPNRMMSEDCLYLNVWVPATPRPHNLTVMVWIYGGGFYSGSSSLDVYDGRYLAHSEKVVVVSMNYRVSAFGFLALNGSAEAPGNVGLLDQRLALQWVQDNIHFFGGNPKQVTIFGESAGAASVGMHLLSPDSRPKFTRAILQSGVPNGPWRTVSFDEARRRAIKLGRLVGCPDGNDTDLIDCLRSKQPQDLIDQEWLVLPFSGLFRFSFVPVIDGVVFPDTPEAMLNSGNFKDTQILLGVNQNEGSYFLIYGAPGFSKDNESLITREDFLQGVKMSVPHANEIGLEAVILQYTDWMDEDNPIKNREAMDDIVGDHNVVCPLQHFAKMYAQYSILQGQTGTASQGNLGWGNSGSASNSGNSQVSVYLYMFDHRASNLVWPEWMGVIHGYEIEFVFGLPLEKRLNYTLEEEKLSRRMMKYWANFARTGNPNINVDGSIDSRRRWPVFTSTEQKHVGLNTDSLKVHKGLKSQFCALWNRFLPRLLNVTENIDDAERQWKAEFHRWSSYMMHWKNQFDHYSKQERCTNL
Summary of the method: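 Modified Ellman assay. Electric eel AChE (0.002 mU) was preincubated 15 min at 25 °C with test compound (dissolved in methanol) in 100 mM sodium phosphate buffer, pH 8.0. Acetylthiocholine iodide (0.5 mM) and DTNB were added. After 15 min in the dark, absorbance was read at 412 nm.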

NIH3T3 [4] = test: Cytotoxicity against mouse 3T3 cells at 1 to 30 uM measured after 48 hrs by MTT assay relative to control; type: cell-based; conditions: nih3t3, 48 h
Summary of the method: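 MTT colorimetric read-out. Cells seeded at 3x10^5 in 100 µL medium and left 24 h to attach. Medium then replaced with fresh medium plus test compound (1 to 30 µM). Incubated 48 h at 37 °C, 5% CO2, 90% humidity. MTT added, 4 h incubation. Formazan dissolved in DMSO, absorbance read at 540 nm. IC50 values calculated.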

[5] = target: Cholinesterase (Equus caballus) (UniProt P81908); test: Inhibition of equine serum BChE using […] chloride as substrate preincubated for 15 mins followed by substrate addition and measured after 15 mins under dark condition by Ellman's method relative to control; set-up: concentration or dose not given beside the values; summary of the method: as §2
Cholinesterase (Equus caballus), sequence (P81908 whole entry): as the sequence (P81908 whole entry) above

[6] = target: Cholinesterase (Equus caballus) (UniProt P81908); test: Potency index, ratio of donepezil IC50 to test compound IC50 for equine serum BChE
Cholinesterase [7] = target: T1, Cholinesterase; test: Uncompetitive inhibition of equine serum BChE using varying levels of […] chloride as substrate by Lineweaver-Burk plot analysis
NIH3T3 [8] = test: Cytotoxicity against mouse 3T3 cells measured after 48 hrs by MTT assay relative to control; type: cell-based; conditions: nih3t3, 48 h
Summary of the method: (§3)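 Cells seeded at 3x10^5 per well in medium and allowed to attach. After 24 h the medium was replaced with fresh medium plus test compound (1 to 30 µM). Plates were held 48 h at 37 °C, 5% CO2, 90% humidity. MTT was added for 4 h, formazan dissolved in DMSO, and absorbance read at 540 nm. IC50 values were calculated.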

NIH3T3 [9] = test: Cytotoxicity against mouse 3T3 cells measured after 48 hrs by MTT assay; type: cell-based; conditions: NIH3T3, 48 h; summary of the method: as §3
[10] = target: Cholinesterase (Equus caballus) (UniProt P81908); test: as §1; summary of the method: as §2

O=C(Nc1c(Cl)cccc1Cl)c1ccccc1
Ki (Cholinesterase [1]): 4.4 µM | IC50 (Cholinesterase [2]): 1.3 µM | inhibition [3]: inactive | Activity (NIH3T3 [4]): 33% | inhibition [5]: 100% | Ratio IC50 [6]: 10

O=C(Nc1c(Cl)cccc1Cl)c1c(F)cccc1F
Ki (Cholinesterase [7]): 5.6 µM | IC50 (Cholinesterase [2]): 12.6 µM | inhibition [3]: inactive | Activity (NIH3T3 [4]): 34% | inhibition [5]: 70.6%

C[C@@H]1C[C@@H]([C@H](O)CC2CC(=O)NC(=O)C2)C(=O)[C@@H](C)C1 [CYCLOHEXIMIDE]
Activity (NIH3T3 [8]): 95% | IC50 (NIH3T3 [9]): 0.8 µM

O=C(Nc1c(Cl)cccc1Cl)c1ccc(F)cc1
Ki (Cholinesterase [1]): 9.9 µM | IC50 (Cholinesterase [2]): 16.1 µM | inhibition [3]: inactive | Activity (NIH3T3 [4]): 29% | inhibition [5]: 86.5%

O=C(Nc1c(Cl)cccc1Cl)c1ccccc1Br
Ki (Cholinesterase [7]): 2.4 µM | IC50 (Cholinesterase [2]): 1.1 µM | inhibition [3]: inactive | Activity (NIH3T3 [4]): 41% | inhibition [5]: 88%

COc1cc(C(=O)Nc2c(Cl)cccc2Cl)cc(OC)c1OC
Ki (Cholinesterase [7]): 23.5 µM | IC50 (Cholinesterase [2]): 20.8 µM | inhibition [3]: inactive | Activity (NIH3T3 [4]): 48% | inhibition [5]: 69.2%

O=C(Nc1c(Cl)cccc1Cl)c1cccc([N+](=O)[O-])c1
inhibition [10]: inactive | inhibition [3]: inactive | Activity (NIH3T3 [4]): 41%

COc1ccc(C(=O)Nc2c(Cl)cccc2Cl)cc1
Ki (Cholinesterase [1]): 18 µM | IC50 (Cholinesterase [2]): 11.3 µM | inhibition [3]: inactive | Activity (NIH3T3 [4]): 32% | inhibition [5]: 90.7%

O=C(Nc1c(Cl)cccc1Cl)c1ccc(F)cc1F
Ki (Cholinesterase [7]): 27.6 µM | IC50 (Cholinesterase [2]): 18.7 µM | inhibition [3]: inactive | Activity (NIH3T3 [4]): 34% | inhibition [5]: 80.7%

O=C(Nc1c(Cl)cccc1Cl)c1ccc(Br)cc1
Ki (Cholinesterase [1]): 2.6 µM | IC50 (Cholinesterase [2]): 0.8 µM | inhibition [3]: inactive | Activity (NIH3T3 [4]): 49% | inhibition [5]: 84%

Cc1ccc(C(=O)Nc2c(Cl)cccc2Cl)cc1[N+](=O)[O-]
IC50 (Cholinesterase [2]): 165 µM | inhibition [3]: inactive | Activity (NIH3T3 [4]): 40% | inhibition [5]: 69.1%

COc1cccc(C(=O)Nc2c(Cl)cccc2Cl)c1
Ki (Cholinesterase [1]): 13 µM | IC50 (Cholinesterase [2]): 5.5 µM | inhibition [3]: inactive | Activity (NIH3T3 [4]): 14.8% | inhibition [5]: 95.2%

CCOc1ccccc1C(=O)Nc1c(Cl)cccc1Cl
IC50 (Cholinesterase [2]): 6 µM | inhibition [3]: inactive | Activity (NIH3T3 [4]): 15% | inhibition [5]: 112%
